This is a sample that favours compounds with a hit; in the whole collection about 3.8% have one here.
Beta cell apopt: inhibitors of cytokine-induced beta cell apoptosis, primary screen, luminescence; AID 435005, 2010; protection from apoptosis, % (test concentration not listed); INS-1E cytokine-induced death, ATP luminescence, 48 h; percent of positive-control rescue, neutral wells zero; 300,000 tested, 0.8% active;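 active = Every replicate reaches about 75%, or at least half do and their mean reaches it too, limit read from the data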;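 also: higher means more ATP so stronger rescue from cytokine killing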
TMEM16A inh: TMEM16A chloride channel inhibitors, primary screen, cell-based, HTS. Anoctamin-1 (Mus musculus), Q8BHY3. HEK293 TMEM16A/YFP iodide influx fluorescence, ionomycin. normalized B-score (activity score, 25-100; higher = stronger inhibition) at 10 µM. 310,000 tested, 1.2% active;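 active = ratio plate-corrected score three or more library SD toward inhibition, starting fluorescence score within five deviations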;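 also: score derived from kinetic fluorescence span divided by baseline fluorescence per well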
Target sequence (Q8BHY3 whole entry, looked up): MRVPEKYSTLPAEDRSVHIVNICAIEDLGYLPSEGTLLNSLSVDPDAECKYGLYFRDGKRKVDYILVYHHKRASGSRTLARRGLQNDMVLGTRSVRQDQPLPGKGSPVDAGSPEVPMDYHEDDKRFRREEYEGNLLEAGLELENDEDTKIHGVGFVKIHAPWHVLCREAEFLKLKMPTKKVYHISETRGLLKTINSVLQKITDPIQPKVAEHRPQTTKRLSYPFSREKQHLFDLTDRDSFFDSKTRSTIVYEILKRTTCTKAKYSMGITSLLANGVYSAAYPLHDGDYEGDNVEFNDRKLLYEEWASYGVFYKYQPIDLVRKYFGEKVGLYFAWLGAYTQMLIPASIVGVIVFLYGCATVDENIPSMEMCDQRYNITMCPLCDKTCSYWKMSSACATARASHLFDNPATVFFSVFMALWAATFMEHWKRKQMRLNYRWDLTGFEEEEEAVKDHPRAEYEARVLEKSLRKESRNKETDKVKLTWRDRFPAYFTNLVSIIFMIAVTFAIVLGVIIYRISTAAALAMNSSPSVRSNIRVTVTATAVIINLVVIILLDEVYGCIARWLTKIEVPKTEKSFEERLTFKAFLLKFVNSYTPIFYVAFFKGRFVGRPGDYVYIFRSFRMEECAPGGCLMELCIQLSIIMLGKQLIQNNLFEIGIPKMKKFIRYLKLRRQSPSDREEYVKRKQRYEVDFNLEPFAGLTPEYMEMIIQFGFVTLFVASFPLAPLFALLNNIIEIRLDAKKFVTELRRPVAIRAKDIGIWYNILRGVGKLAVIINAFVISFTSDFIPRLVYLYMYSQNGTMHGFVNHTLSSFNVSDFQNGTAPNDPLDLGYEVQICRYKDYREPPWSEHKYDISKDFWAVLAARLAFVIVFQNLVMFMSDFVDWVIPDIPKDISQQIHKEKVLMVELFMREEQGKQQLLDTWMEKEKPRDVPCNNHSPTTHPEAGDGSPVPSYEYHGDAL
ANO1 activ: TMEM16A chloride channel activators or potentiators, primary screen, cell-based, HTS; 340,000 tested, 0.3% active; HEK293 TMEM16A/YFP-H148Q/I152L, iodide quench fluorescence; active compounds read low; B-score at 10 µM;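 active = fluorescence-ratio B-score plate-corrected deviation score at least 3 library SD below zero, with starting fluorescence score within 5 deviations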;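 also: channel opened by trigger with iodide after compound preincubation; score built on the fluorescence ratio of max minus min over baseline; more negative score means more quench and so TMEM16A activation or potentiation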
CSC inhib: cancer stem cell viability inhibitors, primary screen, luminescence. inhibition, % at 7.5 µM. cancer stem cell-like cells viability. AID 2717, 2010. 300,000 tested, 1.1% active; in the data active = inhibition above about 75%; tested in HMLE shEcad cells
MC4R antagonist: MC4R antagonists of cAMP signaling, primary screen, cell-based, TR-FRET, antagonist arm of biased-ligand search. Melanocortin receptor 4 (Homo sapiens), P32245. MC4R-expressing cells, MTII-stimulated cAMP, LANCE TR-FRET. inhibition, % at 6.5 µM. 360,000 tested, 0.48% active;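 active = inhibition above its plate's cutoff, the mean of tested wells on that plate plus 3 SD, cut at about 29% in these data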
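Material: human MC4R-expressing U2OS cells. Probe or stimulus: Melanotan II challenge. Dosing: 6.5 µM single dose. Times: 30-min compound, 1-h challenge, 1-h detection, room temperature. Technique: TR-FRET with Eu-cAMP and labeled anti-cAMP, 671 nm. Replication: singlicate.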
MC4R barr agon: MC4R agonists recruiting beta-arrestin, primary screen, cell-based, luminescence, agonist arm of biased-ligand search. 360,000 tested, 0.98% active. activation, % at 8.9 µM. U2OS MC4R beta-arrestin complementation; percent of melanotan II response, DMSO zero. AID 540308, 2011;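 active = activation above a per-plate cutoff, the mean activation of sample wells on that plate plus 3 SD, cut at about 8% in these data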
cAMP nonselect: nonselective cAMP signaling inhibitors, parental cells, counter-screen for MC4R biased antagonist project, cell-based, TR-FRET, U2OS, forskolin, triplicate; shares compounds with MC4R antagonist; LANCE TR-FRET; inhibition, % at 6.5 µM; 1,600 tested, 26% active;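 active = mean inhibition over triplicates above the low-control well mean plus 3 SD, set per campaign, cut at about 13% in these data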;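 also: signal is single emission at 671 nm which falls as cellular cAMP rises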
MC4R antag conf: MC4R cAMP antagonists, retest, confirmation, cell-based, TR-FRET. shares compounds with MC4R antagonist. MC4R-expressing cells, MTII-stimulated cAMP. inhibition, % at 6.5 µM. 1,600 tested, 27% active. AID 602195, 2012; in the data active = inhibition above about 29%
Each line names hits and unclear results; the compound was inactive in the other large screens (follow-up assays come after a bar, where shown).

O=C(c1cc2c(s1)CCCCCC2)N1CCC2(CC1)OCCO2	none
COC(=O)C1=C(c2ccc(OC)c(OC)c2)C[C@@H]2CC[C@H]1N2C(=O)N1CCCCC1	none (no result: TMEM16A inh)
O=c1c2ccccc2nc(/C=C/c2ccccc2F)n1-c1ccccc1O	CSC inhib 98
CSc1ccc(C(=O)C2CCCN(Cc3cc4ccccc4[nH]3)C2)cc1 (centres undefined)	TMEM16A inh 25
Cc1oc2ccc(OC(=O)N(C)C)cc2c1C(=O)OC(C)C	none
CSc1ccc(C(=O)C2CCCN(Cc3cccnc3)C2)cc1 (centres undefined)	none
NC(=O)c1ccc(N=Cc2c(O)n(Cc3ccco3)c(=O)[nH]c2=O)cc1	none
COc1ccc(C(=O)C2CCCN(C3CSCCSC3)C2)c(C)c1 (centres undefined)	none
C[C@H]1CC[C@@H]2[C@@H](C)[C@H]3[C@H](C[C@H]4[C@@H]5CC=C6C[C@@H](O[C@@H]7O[C@H](CO)[C@H](O)[C@H](O[C@@H]8O[C@H](CO)[C@@H](O)[C@H](O)[C@H]8O)[C@H]7O[C@@H]7O[C@@H](C)[C@H](O)[C@@H](O)[C@H]7O)CC[C@]6(C)[C@H]5CC[C@]34C)N2C1	none
Cc1cc([N+](=O)[O-])c2ccccc2[n+]1[O-]	Beta cell apopt 115, MC4R antagonist 31 | cAMP nonselect inactive | MC4R antag conf 31
O=C1NC(=O)N(Cc2ccc(F)cc2)C(=O)/C1=C\c1ccoc1	none
C[C@]12CC[C@H](O)C[C@H]1CC[C@@H]1[C@@H]2CC[C@]2(C)[C@@H](C3=CC(=O)OC3)CC[C@]12O	CSC inhib 95, MC4R barr agon 34
C=C(C=O)C[C@@H]1C[C@H](O)C2OC3C[C@]4(C)OC5/C=C\CC6OC7C(CC=CCC6OC5CCCC4OC3CC2O1)OC1CC2OC3CC(=O)OC3C[C@@H](C)C[C@@]2(C)OC1C[C@@H]7C (some centres undefined)	Beta cell apopt 124, CSC inhib 104 (no result: TMEM16A inh, ANO1 activ, MC4R antagonist, MC4R barr agon)
COC(=O)C1CN(C#N)N(c2ccc(Cl)cc2)C12c1ccccc1-c1ccccc12 (centres undefined)	Beta cell apopt 112
COC(=O)C1=C(c2ccc(F)cc2F)C[C@@H]2CC[C@H]1N2C(=O)NCCCOC(C)C	none (no result: TMEM16A inh)
C[C@]12CC[C@@H](O)CC1=CC(=O)C1C2CC[C@]2(C)C(=O)CCC12 (some centres undefined)	none (no result: TMEM16A inh)
Cc1cc(/C=C2\C(=O)NC(=O)N(Cc3ccco3)C2=O)c(C)n1-c1ccc(O)cc1	MC4R antagonist 30 | cAMP nonselect inactive | MC4R antag conf inactive
CC(=NCCCn1ccnc1)c1c(O)n(-c2ccccc2)c(=O)[nH]c1=O	none (no result: Beta cell apopt)
O=C1NC(=O)N(Cc2ccc(F)cc2)C(=O)/C1=C/c1cccs1	MC4R antagonist 68 | cAMP nonselect inactive | MC4R antag conf inactive
C=C1C(=O)O[C@@H]2C[C@@H](C)[C@@H]3C4OC4C(=O)[C@@]3(C)[C@@H](O)[C@H]12 (some centres undefined)	Beta cell apopt 104, CSC inhib 75
COc1ccc(OC)c(-n2c(O)c(/C=C3\C=Nc4ccccc43)c(=O)[nH]c2=O)c1	none
O=C1c2cccc3cccc(c23)C(=O)N1/N=C/c1c(O)n(-c2ccccc2)c(=O)[nH]c1=O	none
C[C@]12CC[C@H](O)C[C@H]1CC[C@@H]1[C@@H]2C[C@@H](O)[C@]2(C)[C@@H](C3=CC(=O)OC3)CC[C@]12O	CSC inhib 84, MC4R barr agon 24
O=C(c1ccccc1)C(CN1CCCC1)c1ccccc1 (centres undefined)	Beta cell apopt 92
CNC(=S)N1CCN(CCN=Cc2c(O)n(-c3ccc(C)cc3)c(=S)[nH]c2=O)CC1	none (no result: Beta cell apopt, CSC inhib)
O=C(c1cccc([N+](=O)[O-])c1)C12CN3CN(CN(C3)C1)C2	none
O=C1NC(=O)C(=Cc2ccc(-c3ccc(F)cc3O)o2)C(=O)N1	MC4R antagonist 53 | cAMP nonselect 13 | MC4R antag conf 29
CCC(=NCCCN(CC)CC)c1c(O)n(C2CCCCC2)c(=O)[nH]c1=O	TMEM16A inh 100
C=C1C(=O)O[C@@H]2C[C@@H](C)[C@@H]3C=CC(=O)[C@@]3(C)[C@@H](OC(=O)CC(=O)O[C@H]3[C@@H]4C(=C)C(=O)O[C@@H]4C[C@@H](C)[C@@H]4C=CC(=O)[C@]43C)[C@H]12	Beta cell apopt 132, CSC inhib 122
O=C1NC(=O)N(Cc2ccccc2Cl)C(=O)/C1=C/c1cccs1	MC4R antagonist 36 | cAMP nonselect 16 | MC4R antag conf 30
Clc1ccc(COC(Cn2ccnc2)c2ccc(Cl)cc2Cl)cc1 (centres undefined)	none
Clc1ccc(C(c2ccc(Cl)cc2)n2cc[n+](CC(OCc3ccc(Cl)cc3Cl)c3ccc(Cl)cc3Cl)c2)cc1 (centres undefined)	Beta cell apopt 121, CSC inhib 107, MC4R antagonist 61 | cAMP nonselect 20 | MC4R antag conf 71
O=C1NC(=O)C(=Cc2ccc(-c3ccc(Cl)cc3)o2)C(=O)N1	MC4R antagonist 44 | cAMP nonselect 41 | MC4R antag conf 68
C/C(=N\Nc1ccccc1)c1c(O)n(C)c(=O)n(C)c1=O	CSC inhib 91
CCOC(=O)c1ccc(NC(=O)N2C[C@@H]3C[C@@H](C2)c2cccc(=O)n2C3)cc1	none
CC12CCC3C(CC=C4CC5(CCC43C)OCCO5)C1CCC2=O (centres undefined)	MC4R antagonist 30 | cAMP nonselect inactive | MC4R antag conf inactive
Cc1ccc(Cn2nc(C)c(C=O)c2Cl)cc1	MC4R antagonist 31 | cAMP nonselect inactive | MC4R antag conf inactive
COc1ccc(C(=O)C2CCCN(C3CSCCSC3)C2)c(OC)c1 (centres undefined)	CSC inhib 78
Cn1cnc(CCN)c1	none (no result: Beta cell apopt)
COC1C(O)C(C)OC(OC2CCC3(C)C(CCC4C3C(O)CC3(C)C(C5=CC(=O)OC5)CCC43O)C2)C1O (centres undefined)	MC4R barr agon 18 (no result: Beta cell apopt, TMEM16A inh, CSC inhib)
COC(=O)C1=C(c2cc3ccccc3o2)C[C@@H]2CC[C@H]1N2C(=O)NCc1ccccc1	none
Cc1ccccc1N1C(=O)NC(=O)/C(=C\c2cnn(-c3ccccc3)c2)C1=O	MC4R antagonist 41 | cAMP nonselect 14 | MC4R antag conf inactive
C=CCN1CC[C@]23c4c5ccc(O)c4OC2C(O)CC[C@@]3(O)[C@H]1C5 (some centres undefined)	none (no result: Beta cell apopt, TMEM16A inh, CSC inhib)
O=C(c1c[nH]c2ccc(S(=O)(=O)N3CCOCC3)cc2c1=O)N1CCC2(CC1)OCCO2	none
C/C(CC(c1ccccc1)c1c(O)c2ccccc2oc1=O)=N\Nc1ccc([N+](=O)[O-])cc1[N+](=O)[O-] (centres undefined)	TMEM16A inh 25
